Laboratory results published in ChEMBL document CHEMBL2151035, “Diarylcyclopentendione metabolite obtained from a Preussia typharum isolate procured using an unconventional cultivation approach” (J Nat Prod, 2012).
Calls of active or inactive are those of the source. The calls are words filed in the database; no cut-off is given here.

What was measured:
[1] = tested on: Radical scavenging activity; test: Antioxidant activity assessed as DPPH free radical scavenging activity after 30 mins; type: functional
Procedure, shortened: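 Test samples taken up as 10 mM DMSO stocks, dissolved in 2-propanol. 50 μL of sample, or 2-propanol vehicle as negative control, mixed with 150 μL DPPH in 2-propanol (40 uM). Shaken, stood 30 min, absorbance read at 520 nm. Percent inhibition computed against control wells. Triplicates. IC50 taken as the concentration scavenging 50% of DPPH radicals. Ascorbic acid as positive control.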

[2] = tested on: Staphylococcus aureus; test: Antibacterial activity against methicillin-resistant Staphylococcus aureus up to 30 uM after 24 hrs; type: functional, organism-based
[3] = tested on: Aspergillus fumigatus; test: Antifungal activity against Aspergillus fumigatus up to 30 uM after 48 hrs; type: functional, organism-based
[4] = tested on: Klebsiella pneumoniae; test: Antibacterial activity against Klebsiella pneumoniae up to 30 uM after 24 hrs; type: functional, organism-based
[5] = tested on: Radical scavenging activity; test: Antioxidant activity assessed as DPPH free radical scavenging activity up to 30 uM after 30 mins; type: functional
Procedure, shortened: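 Samples from 10 mM DMSO stocks were diluted in 2-propanol and mixed with DPPH in 2-propanol (40 uM solution as added). Controls were ascorbic acid (positive) and 2-propanol vehicle (negative). Plates were shaken and left for 30 min, then absorbance was read at 520 nm. Percent inhibition was calculated against control wells, in triplicate. IC50 is the concentration scavenging 50% of DPPH radicals.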

SMILES	IC50 [1] [µM]	Activity [2]	Activity [3]	Activity [4]	Activity [5]
COc1cc(C)c(Oc2cc(C)cc(OC)c2O)c(O)c1	7.9	inactive	inactive	inactive	
COc1cc(C2=CC(=O)[C@@](C)(c3ccc(O)c(OC)c3)C2=O)ccc1O		inactive	inactive	inactive	inactive
COc1cc(C)c(Oc2cc(C)cc(O)c2O)c(O)c1	11.6	inactive	inactive	inactive	
COc1cc(C)c(Oc2cc(C)cc(O)c2)c(O)c1		inactive	inactive	inactive	inactive
O=C1O[C@H]([C@@H](O)CO)C(O)=C1O [ASCORBIC ACID]	5.6				
